Data as given in ChEMBL document CHEMBL3124902, “Homoisoflavonoids as potential imaging agents for β-amyloid plaques in Alzheimer's disease” (Eur J Med Chem, 2014).
The source made the active and inactive calls. The calls are words filed in the database; no cut-off is given here.

Key:
[1] = target: T1, Amyloid-beta precursor protein (Homo sapiens, UniProt P05067); assay: Displacement of [125I]IMPY from amyloid beta (1 to 40) (unknown origin) after 2 hrs by gamma counting analysis
Procedure, shortened: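 Incubation was 2 h at 37 °C. Bound and free fractions were separated by filtration through GF/B filters, followed by ice-cold PBS washes and counting. IC50 came from displacement curves of three independent experiments, done in duplicate. Ki was obtained by Cheng-Prusoff.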

[2] = system: Liver; assay: Biodistribution in ICR mouse liver at 2 uCi, iv measured at 2 mins by gamma counting analysis; format: ADME, organism-based; conditions: in vivo
Procedure, shortened: (§1)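 The radioiodinated ligand was given intravenously to normal ICR mice, n=5 per time point. Mice were euthanized at 2, 10, 30, 60 and 120 min, and organs were removed and weighed. Radioactivity was gamma counted. %ID/g was calculated as counts per gram of tissue divided by counts of 1% of the injected dose, taken from a 100-fold diluted aliquot.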

[3] = system: Liver; assay: Biodistribution in ICR mouse liver at 2 uCi, iv measured at 10 mins by gamma counting analysis; format: ADME, organism-based; conditions: in vivo; procedure, shortened: as §1
[4] = system: Brain; assay: Biodistribution in ICR mouse brain at 2 uCi, iv measured at 30 mins by gamma counting analysis; format: ADME, organism-based; conditions: in vivo, 0.5 h; procedure, shortened: as §1
[5] = system: Blood; assay: Biodistribution in ICR mouse blood at 2 uCi, iv measured at 10 mins by gamma counting analysis; format: ADME, organism-based; conditions: in vivo; procedure, shortened: as §1
[6] = system: Kidney; assay: Biodistribution in ICR mouse kidney at 2 uCi, iv measured at 30 mins by gamma counting analysis; format: ADME, organism-based; conditions: in vivo, 0.5 h; procedure, shortened: as §1
[7] = system: Brain; assay: Ratio of drug level in ICR mouse brain measured at 60 mins to drug level in ICR mouse brain measured at 2 mins; format: ADME; conditions: in vivo
Procedure, shortened: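 Brain uptake (%ID/g) at 60 min was divided by uptake at 2 min after intravenous injection into normal ICR mice, n=5 per time point. Brain radioactivity was gamma counted and normalised to a 1% injected-dose standard.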

[8] = system: Heart; assay: Biodistribution in ICR mouse heart at 2 uCi, iv measured at 10 mins by gamma counting analysis; format: ADME, organism-based; conditions: in vivo; procedure, shortened: as §1
[9] = system: Blood; assay: Biodistribution in ICR mouse blood at 2 uCi, iv measured at 2 hrs by gamma counting analysis; format: ADME, organism-based; conditions: in vivo; procedure, shortened: as §1
[10] = system: Blood; assay: Biodistribution in ICR mouse blood at 2 uCi, iv measured at 1 hr by gamma counting analysis; format: ADME, organism-based; conditions: in vivo; procedure, shortened: as §1
[11] = system: Brain; assay: Biodistribution in ICR mouse brain at 2 uCi, iv measured at 2 mins by gamma counting analysis; format: ADME, organism-based; conditions: in vivo; procedure, shortened: as §1
[12] = system: Blood; assay: Biodistribution in ICR mouse blood at 2 uCi, iv measured at 2 mins by gamma counting analysis; format: ADME, organism-based; conditions: in vivo; procedure, shortened: as §1
[13] = system: Heart; assay: Biodistribution in ICR mouse heart at 2 uCi, iv measured at 2 hrs by gamma counting analysis; format: ADME, organism-based; conditions: in vivo; procedure, shortened: as §1
[14] = system: Heart; assay: Biodistribution in ICR mouse heart at 2 uCi, iv measured at 2 mins by gamma counting analysis; format: ADME, organism-based; conditions: in vivo; procedure, shortened: as §1
[15] = system: Lung; assay: Biodistribution in ICR mouse lung at 2 uCi, iv measured at 30 mins by gamma counting analysis; format: ADME, organism-based; conditions: in vivo, 0.5 h; procedure, shortened: as §1
[16] = system: Blood; assay: Biodistribution in ICR mouse blood at 2 uCi, iv measured at 30 mins by gamma counting analysis; format: ADME, organism-based; conditions: in vivo, 0.5 h; procedure, shortened: as §1
[17] = system: Liver; assay: Biodistribution in ICR mouse liver at 2 uCi, iv measured at 1 hr by gamma counting analysis; format: ADME, organism-based; conditions: in vivo; procedure, shortened: as §1
[18] = system: Kidney; assay: Biodistribution in ICR mouse kidney at 2 uCi, iv measured at 1 hr by gamma counting analysis; format: ADME, organism-based; conditions: in vivo; procedure, shortened: as §1
[19] = system: Liver; assay: Biodistribution in ICR mouse liver at 2 uCi, iv measured at 2 hrs by gamma counting analysis; format: ADME, organism-based; conditions: in vivo; procedure, shortened: as §1
[20] = system: Spleen; assay: Biodistribution in ICR mouse spleen at 2 uCi, iv measured at 2 mins by gamma counting analysis; format: ADME, organism-based; conditions: in vivo; procedure, shortened: as §1
[21] = system: Heart; assay: Biodistribution in ICR mouse heart at 2 uCi, iv measured at 30 mins by gamma counting analysis; format: ADME, organism-based; conditions: in vivo, 0.5 h; procedure, shortened: as §1
[22] = system: Kidney; assay: Biodistribution in ICR mouse kidney at 2 uCi, iv measured at 10 mins by gamma counting analysis; format: ADME, organism-based; conditions: in vivo; procedure, shortened: as §1
[23] = system: Spleen; assay: Biodistribution in ICR mouse spleen at 2 uCi, iv measured at 1 hr by gamma counting analysis; format: ADME, organism-based; conditions: in vivo; procedure, shortened: as §1
[24] = system: Brain; assay: Biodistribution in ICR mouse brain at 2 uCi, iv measured at 10 mins by gamma counting analysis; format: ADME, organism-based; conditions: in vivo; procedure, shortened: as §1
[25] = system: Spleen; assay: Biodistribution in ICR mouse spleen at 2 uCi, iv measured at 10 mins by gamma counting analysis; format: ADME, organism-based; conditions: in vivo; procedure, shortened: as §1
[26] = system: Spleen; assay: Biodistribution in ICR mouse spleen at 2 uCi, iv measured at 30 mins by gamma counting analysis; format: ADME, organism-based; conditions: in vivo, 0.5 h; procedure, shortened: as §1
[27] = system: Kidney; assay: Biodistribution in ICR mouse kidney at 2 uCi, iv measured at 2 mins by gamma counting analysis; format: ADME, organism-based; conditions: in vivo; procedure, shortened: as §1
[28] = system: Brain; assay: Biodistribution in ICR mouse brain at 2 uCi, iv measured at 2 hrs by gamma counting analysis; format: ADME, organism-based; conditions: in vivo; procedure, shortened: as §1
[29] = system: Lung; assay: Biodistribution in ICR mouse lung at 2 uCi, iv measured at 2 mins by gamma counting analysis; format: ADME, organism-based; conditions: in vivo; procedure, shortened: as §1
[30] = system: Lung; assay: Biodistribution in ICR mouse lung at 2 uCi, iv measured at 2 hrs by gamma counting analysis; format: ADME, organism-based; conditions: in vivo; procedure, shortened: as §1
[31] = system: Brain; assay: Biodistribution in ICR mouse brain at 2 uCi, iv measured at 1 hr by gamma counting analysis; format: ADME, organism-based; conditions: in vivo; procedure, shortened: as §1
[32] = system: Kidney; assay: Biodistribution in ICR mouse kidney at 2 uCi, iv measured at 2 hrs by gamma counting analysis; format: ADME, organism-based; conditions: in vivo; procedure, shortened: as §1
[33] = system: Lung; assay: Biodistribution in ICR mouse lung at 2 uCi, iv measured at 1 hr by gamma counting analysis; format: ADME, organism-based; conditions: in vivo; procedure, shortened: as §1
[34] = system: Lung; assay: Biodistribution in ICR mouse lung at 2 uCi, iv measured at 10 mins by gamma counting analysis; format: ADME, organism-based; conditions: in vivo; procedure, shortened: as §1
[35] = system: Heart; assay: Biodistribution in ICR mouse heart at 2 uCi, iv measured at 1 hr by gamma counting analysis; format: ADME, organism-based; conditions: in vivo; procedure, shortened: as §1
[36] = system: Liver; assay: Biodistribution in ICR mouse liver at 2 uCi, iv measured at 30 mins by gamma counting analysis; format: ADME, organism-based; conditions: in vivo, 0.5 h; procedure, shortened: as §1
[37] = system: Spleen; assay: Biodistribution in ICR mouse spleen at 2 uCi, iv measured at 2 hrs by gamma counting analysis; format: ADME, organism-based; conditions: in vivo; procedure, shortened: as §1
[38] = target: T1, Amyloid-beta precursor protein; assay: Binding affinity to beta amyloid-containing senile plaques of Alzheimer's disease patient at 50 uM after 20 mins by thioflavin-S staining-based fluorescence microscopic analysis
Procedure, shortened: (§2)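 Paraffin sections of postmortem AD brain were dewaxed in xylene, passed through graded ethanol, then rinsed in water and 0.01 M PBS at pH 7.4. Sections were immersed in cold ligand (50 in 30% EtOH/0.1 M PBS) for 20 min and differentiated in 50% EtOH for 10 min. Adjacent sections were stained with ThS (1%, 5 min) and differentiated in 70% EtOH. Sections were then PBS-washed, mounted in 80% glycerin and imaged by fluorescence microscopy.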

[39] = target: Microtubule-associated protein tau (Homo sapiens) (UniProt P10636); assay: Binding affinity to hyperphosphorylated tau protein-containing neurofibrillary tangles of Alzheimer's disease patient at 50 uM after 20 mins by thioflavin-S staining-based fluorescence microscopic analysis; procedure, shortened: as §2
Microtubule-associated protein tau (Homo sapiens), sequence (P10636 whole entry): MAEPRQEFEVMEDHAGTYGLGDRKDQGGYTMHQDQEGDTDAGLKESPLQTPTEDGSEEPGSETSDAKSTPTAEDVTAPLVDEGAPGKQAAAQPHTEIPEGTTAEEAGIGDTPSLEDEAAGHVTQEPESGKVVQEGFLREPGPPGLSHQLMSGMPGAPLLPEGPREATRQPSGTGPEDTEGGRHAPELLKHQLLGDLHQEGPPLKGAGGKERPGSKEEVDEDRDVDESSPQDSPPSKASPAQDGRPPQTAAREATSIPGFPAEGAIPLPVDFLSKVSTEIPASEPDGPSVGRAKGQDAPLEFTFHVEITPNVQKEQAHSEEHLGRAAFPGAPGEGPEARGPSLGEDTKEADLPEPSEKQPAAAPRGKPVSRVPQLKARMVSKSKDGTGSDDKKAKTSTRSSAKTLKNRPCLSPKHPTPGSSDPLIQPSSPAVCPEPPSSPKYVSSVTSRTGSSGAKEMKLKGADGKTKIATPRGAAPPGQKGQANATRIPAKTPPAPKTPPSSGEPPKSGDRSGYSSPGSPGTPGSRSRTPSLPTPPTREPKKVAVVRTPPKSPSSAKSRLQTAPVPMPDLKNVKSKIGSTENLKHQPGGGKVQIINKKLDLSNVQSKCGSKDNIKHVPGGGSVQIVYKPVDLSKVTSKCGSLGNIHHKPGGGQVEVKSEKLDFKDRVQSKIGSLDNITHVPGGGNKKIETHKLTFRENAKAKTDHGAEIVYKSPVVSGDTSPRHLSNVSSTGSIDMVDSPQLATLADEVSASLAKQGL

T1 sequence (P05067 whole entry): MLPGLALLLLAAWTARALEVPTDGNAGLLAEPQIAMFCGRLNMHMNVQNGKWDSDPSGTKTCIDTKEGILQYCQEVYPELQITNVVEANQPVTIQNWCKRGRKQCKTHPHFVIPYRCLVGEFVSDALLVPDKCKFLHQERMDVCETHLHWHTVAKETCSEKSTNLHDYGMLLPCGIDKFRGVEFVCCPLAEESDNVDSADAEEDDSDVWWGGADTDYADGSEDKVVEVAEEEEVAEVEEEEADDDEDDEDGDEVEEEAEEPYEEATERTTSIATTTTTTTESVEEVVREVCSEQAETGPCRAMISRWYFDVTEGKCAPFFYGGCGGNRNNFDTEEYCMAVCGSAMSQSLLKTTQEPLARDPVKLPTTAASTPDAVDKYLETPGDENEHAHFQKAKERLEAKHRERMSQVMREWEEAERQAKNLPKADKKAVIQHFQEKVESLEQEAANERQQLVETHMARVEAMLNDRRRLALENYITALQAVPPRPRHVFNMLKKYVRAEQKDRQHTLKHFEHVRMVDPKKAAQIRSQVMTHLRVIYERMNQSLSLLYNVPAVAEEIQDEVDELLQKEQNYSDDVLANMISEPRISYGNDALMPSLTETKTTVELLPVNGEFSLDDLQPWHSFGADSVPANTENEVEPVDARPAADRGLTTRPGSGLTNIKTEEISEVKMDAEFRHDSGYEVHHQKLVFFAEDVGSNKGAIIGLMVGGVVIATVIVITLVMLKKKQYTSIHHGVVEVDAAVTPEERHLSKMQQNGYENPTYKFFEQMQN

## COc1cc(/C=C2\COc3ccc(Br)cc3C2=O)ccc1O
[1]
  Ki: 432 nM

## O=C1/C(=C/c2ccccc2)COc2ccc(Br)cc21
[1]
  Ki: 104 nM

## COc1ccc(/C=C2\COc3ccc(Br)cc3C2=O)cc1
[1]
  Ki: 9.98 nM

## CN(C)c1ccc(/C=C2\COc3ccc(Br)cc3C2=O)cc1Br
[1]
  Ki: 25.5 nM

## COc1cccc(/C=C2\COc3ccc(Br)cc3C2=O)c1
[1]
  Ki: 73.5 nM

## O=C1/C(=C/c2ccc(O)cc2)COc2ccc(Br)cc21
[1]
  Ki: 103 nM

## O=C1/C(=C/c2ccc([N+](=O)[O-])cc2)COc2ccc(Br)cc21
[1]
  Ki: 108 nM

## CN(C)c1ccc(/C=C2\COc3ccc([125I])cc3C2=O)cc1
[2]
  Drug uptake: 13.57 % ID/g
[3]
  Drug uptake: 4.71 % ID/g
[4]
  Drug uptake: 0.32 % ID/g
[5]
  Drug uptake: 3.87 % ID/g
[6]
  Drug uptake: 3.36 % ID/g
[7]
  Ratio: 6.9%
[8]
  Drug uptake: 1.87 % ID/g
[9]
  Drug uptake: 1.05 % ID/g
[10]
  Drug uptake: 1.22 % ID/g
[11]
  Drug uptake: 2.61 % ID/g
[12]
  Drug uptake: 8.35 % ID/g
[13]
  Drug uptake: 0.36 % ID/g
[14]
  Drug uptake: 4.46 % ID/g
[15]
  Drug uptake: 2.29 % ID/g
[16]
  Drug uptake: 2.38 % ID/g
[17]
  Drug uptake: 1.23 % ID/g
[18]
  Drug uptake: 1.42 % ID/g
[19]
  Drug uptake: 1.05 % ID/g
[20]
  Drug uptake: 2.54 % ID/g
[21]
  Drug uptake: 0.87 % ID/g
[22]
  Drug uptake: 10.88 % ID/g
[23]
  Drug uptake: 0.4 % ID/g
[24]
  Drug uptake: 0.83 % ID/g
[25]
  Drug uptake: 1.27 % ID/g
[26]
  Drug uptake: 0.7 % ID/g
[27]
  Drug uptake: 17.89 % ID/g
[28]
  Drug uptake: 0.1 % ID/g
[29]
  Drug uptake: 9.33 % ID/g
[30]
  Drug uptake: 0.73 % ID/g
[31]
  Drug uptake: 0.18 % ID/g
[32]
  Drug uptake: 1 % ID/g
[33]
  Drug uptake: 0.99 % ID/g
[34]
  Drug uptake: 4.87 % ID/g
[35]
  Drug uptake: 0.49 % ID/g
[36]
  Drug uptake: 2.07 % ID/g
[37]
  Drug uptake: 0.35 % ID/g

## COc1cc(/C=C2\COc3ccc(Br)cc3C2=O)cc(OC)c1
[1]
  Ki: 39.2 nM

## COc1ccc(/C=C2\COc3ccc(Br)cc3C2=O)cc1OC
[1]
  Ki: 54.2 nM

## CN(C)c1ccc(/C=C2\COc3ccc(Br)cc3C2=O)cc1
[38]
  Activity: Active
[1]
  Ki: 9.1 nM
[39]
  Activity: inactive

## O=C1/C(=C/c2ccc(Br)cc2)COc2ccc(Br)cc21
[1]
  Ki: 144 nM

## Nc1ccc(/C=C2\COc3ccc(Br)cc3C2=O)cc1
[1]
  Ki: 63.6 nM
